Converted amounts (≈) assume the structure as drawn.
Key:
[1] = Intrinsic clearance in human liver microsomes at 0.5 uM in presence of NADPH incubated upto 30 mins by UPLC-MS/MS analysis; assay type: ADME, Microsome; conditions: 0.5 h
How it was run: (§1)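 Compound at 0.5 μM incubated with female CD1 mouse, male Sprague-Dawley rat or pooled human liver microsomes (0.5 mg/mL, 50 mM potassium phosphate, pH 7.4). Reaction started with excess NADPH. Samples taken at 0-30 min, quenched in acetonitrile, analysed by UPLC-MS/MS. Verapamil used as control, single time course.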

[2] = Intrinsic clearance in Sprague-Dawley rat liver microsomes at 0.5 uM in presence of NADPH incubated upto 30 mins by UPLC-MS/MS analysis; assay type: ADME, Microsome; conditions: 0.5 h; how it was run: as §1
Plasmodium berghei [3] = experiment: Antiplasmodial activity against Plasmodium berghei ANKA infected in NMRI mouse assessed as reduction in parasitemia at 1 mg/kg, po QD for 4 days; assay type: functional; parameters: scale not given: the % may be the effect or the level left; conditions: time 4 day
How it was run: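 Female NMRI mice (n=3 per group, randomized, not blinded) infected with GFP-transfected P. berghei ANKA. Oral dosing once daily for 4 days in 10% DMSO/40% PEG400/50% water or HPMC suspension vehicle. Parasitaemia measured by flow cytometry on blood collected 96 h after infection. Mice watched for toxicity over 4 h post-dose each day.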

MRC5 = experiment: Antiproliferative activity against human MRC5 cells assessed as reduction in cell viability after 68 hrs by resazurin dye based fluorescence assay; conditions: MRC5, 68 h
How it was run: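 MRC-5 fibroblasts plated overnight as monolayers, exposed to compound pre-diluted in MEM for 68 h. Resazurin then added (final 50 μM) for 3 h, fluorescence read at ex 528/em 590 nm. Signal converted to % inhibition against high- and no-inhibition controls. Plates accepted at Z' > 0.5.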

[4] = Oral bioavailability in Sprague-Dawley rat at 3 mg/kg administered via gavage by UPLC-MS/MS analysis; assay type: ADME, organism-based; conditions: in vivo
How it was run: (§2)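 Oral gavage solution, 3 mg free base/kg (10 mL/kg; 0.5% w/v HPMC, 0.4% v/v Tween 80, 0.5% v/v benzyl alcohol), given to male Sprague Dawley rats (n=3). Blood taken at 5, 15, 30 min and 1, 2, 4, 6, 8, 24, 30 h, mixed with two volumes water, analysed by UPLC-MS/MS.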

[5] = Volume of distribution at steady state in Sprague-Dawley rat at 1 mg/kg, iv administered as bolus dose by UPLC-MS/MS analysis; assay type: ADME, organism-based; conditions: Sprague-Dawley, in vivo, read-out: Vdss
How it was run: (§3)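 Male Sprague Dawley rats (n=3/route) received an iv bolus solution at 1 mg free base/kg (5 mL/kg; 5% DMSO in saline). Blood sampled from 5 min to 30 or 48 h post-dose, mixed with two volumes water, frozen, then analysed by UPLC-MS/MS. Parameters derived from the blood concentration-time curve.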

[6] = Intrinsic clearance in CD1 mouse liver microsomes at 0.5 uM in presence of NADPH incubated upto 30 mins by UPLC-MS/MS analysis; assay type: ADME, Microsome; conditions: 0.5 h; how it was run: as §1
Plasmodium berghei [7] = experiment: Antiplasmodial activity against Plasmodium berghei ANKA infected in NMRI mouse assessed as survival days at 1 mg/kg, po QD for 4 days; assay type: functional; conditions: time 4 day
[8] = Cmax in Sprague-Dawley rat at 3 mg/kg, po administered via gavage by UPLC-MS/MS analysis; assay type: ADME, organism-based; parameters: route oral, dose 3 mg/kg; conditions: in vivo; how it was run: as §2
[9] = Kinetic aqueous solubility of the compound by laser nephelometry; assay type: physicochemical; conditions: read-out: Kinetic_solubility
How it was run: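 Kinetic solubility measured by laser nephelometry. DMSO serial dilutions diluted into water to give final 100–5 μg/mL at 1.0% DMSO. Read immediately, in triplicate aliquots.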

[10] = Tmax in Sprague-Dawley rat at 3 mg/kg, po administered via gavage by UPLC-MS/MS analysis; assay type: ADME, organism-based; conditions: in vivo; how it was run: as §2
[11] = Clearance in Sprague-Dawley rat blood at 1 mg/kg, iv administered as bolus dose by UPLC-MS/MS analysis; assay type: ADME, organism-based; how it was run: as §3
[12] = Permeability of the compound at 10 uM incubated for 5 hrs by UPLC-MS/MS analysis based PAMPA method; assay type: ADME; conditions: read-out: permeability
How it was run: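 PAMPA run on a lipid-oil-lipid tri-layer filter at pH 7.4. Compound at 10 μM in PBS (DMSO ≤5%) in donor wells, PBS in acceptor wells, kept 5 h at room temperature. Both compartments quantified by UPLC-MS/MS. Data accepted only when recovery exceeded 70%.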

[13] = AUC in Sprague-Dawley rat at 3 mg/kg, po administered via gavage by UPLC-MS/MS analysis; assay type: ADME, organism-based; parameters: dose 3 mg/kg; conditions: in vivo; how it was run: as §2
Plasmodium falciparum = experiment: Antiplasmodial activity against chloroquine-sensitive Plasmodium falciparum 3D7 infected in human red blood cells assessed as growth inhibition by SYBR Green fluorescence assay; assay type: functional, organism-based, RBC; conditions: 3D7, Erythrocyte
How it was run: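 P. falciparum 3D7 grown in 5% human red cells in RPMI 1640 (pH 7.3) with 0.5% Albumax II, hypoxanthine and gentamicin at 37°C under 1% O₂/3% CO₂. Growth measured by SYBR green fluorescence (ex 485/em 528 nm), with mefloquine as assay control. EC50 calculated.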

[14] = Half-life in Sprague-Dawley rat at 1 mg/kg, iv administered as bolus dose by UPLC-MS/MS analysis; assay type: ADME, organism-based; conditions: Sprague-Dawley, in vivo; how it was run: as §3
HepG2 = experiment: Antiproliferative activity against human HepG2 cells assessed as reduction in cell viability; assay type: cell-based

EC50 (HepG2) [nM] | SMILES | CLH [1] [mL/min/g] | CLH [2] [mL/min/g] | Activity (Plasmodium berghei [3]) [%] | EC50 (MRC5) [nM] | bioavailability [4] [%] | Vd [5] [L/kg] | CLH [6] [mL/min/g] | Survival (Plasmodium berghei [7]) [days] | Cmax [8] [ng/mL] | solubility kinetic [9] [µM] | Tmax [10] [h] | clearance [11] [mL/min/kg] | Papp at 5 h, 10 µM [12] [×10⁻⁶ cm/s] | AUC [13] [ng·h/mL] | EC50 (Plasmodium falciparum) [nM] | half-life [14] [h]
– | O=C(NCCN1CCCC1)c1cc(-c2ccc(CN3CCOCC3)cc2F)nc2ccc(F)cc12 | 1.5 | < 0.5 | 99.9 | 41000 | 33 | 10 | < 0.5 | 14 | 29 | 208 (≈ 100 µg/mL) | 8 | 32 | 13.2 | 507 | 2 | 4
> 50000 | O=C(NCCNC1CC1)c1cc(-c2ccc(CN3CCOCC3)cc2)nc2ccc(F)cc12 | – | – | – | – | – | – | 2 | – | – | – | – | – | 4.9 | – | 2 | –

Source: ChEMBL document CHEMBL4680079, “Discovery of a Quinoline-4-carboxamide Derivative with a Novel Mechanism of Action, Multistage Antimalarial Activity, and Potent in Vivo Efficacy” (J Med Chem, 2016)
